This excerpt belongs to a sample that is enriched for hits.
H69AR growth 86K – growth inhibitors of human H69AR lung tumor cells; H69AR lung tumor viability, ATP luminescence, 72 h; stronger effect = lower value; viability, % at 10 µM; 85,000 compounds, 6% hits; AID 598;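 active means viability at or below 40%; inactive means viability above 40%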;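 further: multidrug resistant small cell line overexpressing MRP-1 efflux transporter; 100% = mean luminescence of untreated control wells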
Fibroblast inh – blocks proliferation of human lung fibroblasts; LL 47 human lung fibroblast viability, ATP luminescence; stronger effect = lower value; 85,000 compounds, 1.1% hits; viability, % at 10 µM;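 active means viability at or below 50% in the single dose screen; inactive means viability above 50%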;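 further: compound exposure lasted 72 h before the ATP readout; 100% = median luminescence of untreated cell-only wells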
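Material: Human LL 47 lung fibroblast cells | Input: 1,150 cells/well | Buffer or medium: IMEM plus 15% FBS | Compound dosing: 0.1% DMSO in all compound wells | Times: Overnight cell rest, 72 h compound treatment at 37 °C | Signal: CellTiter-Glo luminescence measuring cellular ATP | Measure: % viability versus median cells-only luminescence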
HCT116 bCat-KO – beta-catenin-lacking colon tumor cell growth suppression. 140,000 compounds, 1.5% hits. viability, % at 10 µM. HCT116 beta-catenin knockout viability, CellTiter-Glo, 60 h; stronger effect = lower value;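 active means viability at or under a set limit, the compound median less 4 SD, cut at about 6% in these data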;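 further: 0% = Hyamine 1622 control at 20 µM and 100% = untreated cell control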
HUVEC inhibit – blocks proliferation of human endothelial cells | AID 648 | 86,000 compounds, 1.1% hits | viability, % at 10 µM (by protocol) | HUVEC proliferation, CellTiter-Glo luminescence, 72 h; stronger effect = lower value;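 active means viability at or below 30%; inactive means viability above 30%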;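 further: 100% = median luminescence of DMSO-only cell control wells on each plate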
PTEN del growth – growth suppressors of cells with PTEN tumor suppressor deletion; HCT116 PTEN-null viability, CellTiter-Glo, 60 h; stronger effect = lower value; 140,000 compounds, 1.2% hits; viability, % at 10 µM;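 active means viability at or below a set limit, 4 SD under the median of all tested compounds, cut at about 3.7% in these data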;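 further: PTEN knockout HCT116 line with beta catenin targeted HCT116 as companion control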
Numbers without * were called inactive.

Results for CCOC(=O)CC(=O)CSc1nc2c(cc1C#N)CCC2 ?
H69AR growth 86K: 35*; Fibroblast inh: 101; HCT116 bCat-KO: 24; HUVEC inhibit: 76; PTEN del growth: 36

Results for Cc1cc(C)c2c(n1)sc1c(N3CCOCC3)ncnc12 ?
H69AR growth 86K: 78; Fibroblast inh: 83; HUVEC inhibit: 22*

Results for CN(C)c1nc(-c2ccccc2)nc(-c2ccc(Cl)cc2)c1C#N ?
H69AR growth 86K: 32*; Fibroblast inh: 82; HCT116 bCat-KO: 72; HUVEC inhibit: 45; PTEN del growth: 75

Results for CCSc1nc(-c2ccccc2)nc(C(Cl)Cl)n1 ?
HCT116 bCat-KO: 4.2*; PTEN del growth: 2.0*

How did COCCNC(=O)c1c(N)n(-c2ccccc2)c2nc3ccccc3nc12 do in these assays?
H69AR growth 86K: 61; Fibroblast inh: 89; HCT116 bCat-KO: 91; HUVEC inhibit: 77; PTEN del growth: 92

How did O=C(CCSc1ccc(Cl)cc1)N1CCCCCC1 do in these assays?
HCT116 bCat-KO: 101; PTEN del growth: 99

What do the screens show for `c1cc2c3c(cccc3c1)NC1(CCCCCC1)N2`?
H69AR growth 86K: 51; Fibroblast inh: 83; HCT116 bCat-KO: 80; HUVEC inhibit: 5.5*; PTEN del growth: 90

Results for Cc1cc(-c2n[nH]c(=S)n2/N=C/C(Cl)=C/c2ccccc2)n[nH]1 ?
HCT116 bCat-KO: 5.0*; PTEN del growth: 2.2*

What do the screens show for `O=C(c1cnn2c1NC(c1ccco1)CC2C(F)(F)F)N1CCN(c2cccc(Cl)c2)CC1` (configuration not stated)?
H69AR growth 86K: 14*; Fibroblast inh: 88; HCT116 bCat-KO: 62; HUVEC inhibit: 58; PTEN del growth: 39

How did COc1cc(-c2nc3cnccn3c2Nc2ccc(C(C)C)cc2)ccc1O do in these assays?
H69AR growth 86K: 0.5*; Fibroblast inh: 46*; HCT116 bCat-KO: 55; HUVEC inhibit: 3.2*; PTEN del growth: 55

Results for O=C(CC1(O)C(=O)N(Cc2ccccc2)c2ccccc21)c1ccncc1 (configuration not stated) ?
H69AR growth 86K: 17*; Fibroblast inh: 98; HCT116 bCat-KO: 14; HUVEC inhibit: 75; PTEN del growth: 15

What do the screens show for `CCC1(C)Cc2c(sc3c2c(=O)n(C)c2nnc(SCC(=O)c4ccccc4)n32)CO1` (configuration not stated)?
H69AR growth 86K: 4.2*; Fibroblast inh: 35*; HUVEC inhibit: 83

How did Cc1ccc(-n2ncc3c(NCCCOC(C)C)ncnc32)c(C)c1 do in these assays?
H69AR growth 86K: 37*; Fibroblast inh: 98; HCT116 bCat-KO: 74; HUVEC inhibit: 97; PTEN del growth: 69

How did O=C1CC(NCCC2=CCCCC2)C(=O)N1c1cccc(Cl)c1Cl (configuration not stated) do in these assays?
HCT116 bCat-KO: 87; PTEN del growth: 91

Results for O=c1c2ccccc2n(Cc2ccc(Cl)cc2)c(=O)n1Cc1ccco1 ?
H69AR growth 86K: 70; Fibroblast inh: 89; HCT116 bCat-KO: 70; HUVEC inhibit: 63; PTEN del growth: 72

Results for Cc1ccc(-n2ncc(C(=O)N3CCc4ccccc4C3)c2NC(=O)c2ccco2)cc1C ?
H69AR growth 86K: 26*; Fibroblast inh: 103; HCT116 bCat-KO: 85; HUVEC inhibit: 87; PTEN del growth: 93

Results for Cc1ccc(-c2cc(C(F)F)n3ncc(C(=O)N4CCN(c5cccc(C)c5C)CC4)c3n2)cc1 ?
H69AR growth 86K: 81; Fibroblast inh: 101; HCT116 bCat-KO: 3.2*; HUVEC inhibit: 81; PTEN del growth: 8

What do the screens show for `O=C(Nc1ccc(F)cc1)C1C(c2ccccc2)C1(Cl)Cl` (configuration not stated)?
HCT116 bCat-KO: 70; PTEN del growth: 66

How did CCOc1ccc2cc(C#N)c(SCC(=O)N3CCOCC3)nc2c1 do in these assays?
H69AR growth 86K: 52; Fibroblast inh: 98; HCT116 bCat-KO: 97; HUVEC inhibit: 111; PTEN del growth: 100

How did CCCCCCc1cc2cc(C(=O)Nc3ccccc3)c(=O)oc2cc1O do in these assays?
HCT116 bCat-KO: 1.5*; PTEN del growth: 1.7*

How did CCCS(=O)(=O)N1CCN(S(=O)(=O)c2ccccc2)CC1 do in these assays?
H69AR growth 86K: 92; Fibroblast inh: 105; HCT116 bCat-KO: 91; HUVEC inhibit: 103; PTEN del growth: 94

Results for c1ccc(CSc2ccc(-c3ccco3)nn2)cc1 ?
HCT116 bCat-KO: 89; PTEN del growth: 94

How did CCCCC(=O)Nc1cccc(-c2nnc(-c3ccccc3)o2)c1 do in these assays?
H69AR growth 86K: 60; Fibroblast inh: 105; HCT116 bCat-KO: 84; HUVEC inhibit: 71; PTEN del growth: 77

What do the screens show for `O=C(CN1C(=O)NC2(CCc3ccccc3C2)C1=O)Nc1ccc(F)cc1` (configuration not stated)?
HCT116 bCat-KO: 82; PTEN del growth: 86

Results for Cc1ccc2nc(/C(C#N)=N/O)[nH]c2c1 ?
H69AR growth 86K: 80; Fibroblast inh: 96; HCT116 bCat-KO: 88; HUVEC inhibit: 94; PTEN del growth: 107

How did Cc1nn(C)c(C(=O)NCc2ccc(Cl)cc2)c1Cl do in these assays?
HCT116 bCat-KO: 45; PTEN del growth: 50

How did COc1ccc(-c2nc3c(Br)c(N)c(Br)cc3o2)cc1 do in these assays?
H69AR growth 86K: 29*; Fibroblast inh: 80; HCT116 bCat-KO: 62; HUVEC inhibit: 60; PTEN del growth: 58

Results for COc1ccc(OC)c(CCNC(=O)Cn2sc3nc(C)cc(C)c3c2=O)c1 ?
H69AR growth 86K: 0.0*; Fibroblast inh: 31*; HCT116 bCat-KO: 1.9*; HUVEC inhibit: 77; PTEN del growth: 1.9*

What do the screens show for `CCC1Oc2nc(SC)nnc2-c2ccccc2N1C(=O)c1ccccc1` (configuration not stated)?
H69AR growth 86K: 25*; Fibroblast inh: 84; HCT116 bCat-KO: 71; HUVEC inhibit: 91; PTEN del growth: 72

Results for CC(C)Cn1c(=O)c(C(=O)Nc2ccncc2)c(O)c2ccccc21 ?
H69AR growth 86K: 9.8*; Fibroblast inh: 65; HUVEC inhibit: 62

What do the screens show for `CC(=O)Nc1nc(C)c(-c2csc(Nc3cccc([N+](=O)[O-])c3)n2)s1`?
HCT116 bCat-KO: 1.8*; PTEN del growth: 1.7*

What do the screens show for `CCCCN(C)S(=O)(=O)c1ccc(C(=O)Nc2nnc(CSC)o2)cc1`?
HCT116 bCat-KO: 23; PTEN del growth: 22

What do the screens show for `CN(C)CCCN1C(=O)c2cccc3c([N+](=O)[O-])ccc(c23)C1=O`?
HCT116 bCat-KO: 1.4*; PTEN del growth: 1.6*

Results for CC1=C(C(=O)N2CCN(c3cc(C)ccc3C)CC2)C2(CCC(C)CC2)OC1=O (configuration not stated) ?
HCT116 bCat-KO: 89; PTEN del growth: 79

How did CCc1ccc(/C=C(\Cl)c2nc3cc(Cl)ccc3c(=O)[nH]2)cc1 do in these assays?
HCT116 bCat-KO: 96; PTEN del growth: 103

How did COc1ccc(C(=O)CSc2nnc(-c3ccc(C)cc3)o2)cc1 do in these assays?
H69AR growth 86K: 102; Fibroblast inh: 94; HCT116 bCat-KO: 91; HUVEC inhibit: 81; PTEN del growth: 92

How did CC(OC(=O)CC(NC(=O)c1ccccc1Cl)c1ccccc1)C(=O)Nc1cccc(Cl)c1Cl (configuration not stated) do in these assays?
HCT116 bCat-KO: 69; PTEN del growth: 62

From PubChem BioAssay
